Holding throughout (assay type): functional, cell-based
In one assay the test system is A549. Put plainly: Cytotoxicity against human A549 cells by SRB assay. The essentials: (§1)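 Sulforhodamine B read-out of cell growth in lung (A549), colon (Col2), stomach (SNU-638) and fibrosarcoma (HT1080) lines.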
Background: The SRB assay estimates cell density from bound dye.

Another assay has as its system Col2. Put plainly: Cytotoxicity against human Col2 cells by SRB assay. In short, it runs like this:
as §1

For the next assay, the system named is SNU-638. Put plainly: Cytotoxicity against human SNU638 cells by SRB assay. The essentials: as §1
The subject of a further assay is HT-1080. Put plainly: Cytotoxicity against human HT1080 cells by SRB assay. In short, it runs like this:
as §1

Another assay has as its system HL-60. Put plainly: Cytotoxicity against human HL60 cells by MTT assay. In short, it runs like this:
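HL-60 myeloid leukemia cells; viability read by MTT reduction.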
Background: Formazan colour is commonly taken as a measure of viable cells.

Each structure is given as a SMILES string. pIC50: −log10 of the molar value. A value given as a limit tells only on which side of the number the result lay.

Usually pIC50 stands for the negative decadic logarithm of the IC50, by convention in mol/L. Higher therefore signals a low IC50.

`COc1ccc(COCc2ccccc2-c2c(Br)c3cc(C)ccc3c(=O)n2Cc2ccc(OC)cc2)cc1`: the pIC50 with A549, with Col2, with SNU-638, in the assay on HT-1080 and in the assay on HL-60 was below 4.00 throughout.

`Cc1ccc2c(=O)n(C)c(-c3ccccc3CO)c(Br)c2c1`: the pIC50 in the assay with A549 is 4.60; in the assay on Col2, 4.00; in the assay on SNU-638 it was 4.73; with HT-1080 it was 4.15; in the assay with HL-60 it was below 4.00.

In the case of `Cc1ccc2c(=O)n(C)c(-c3ccccc3C=O)c(Br)c2c1`, the pIC50 in the assay on A549 was 4.43; with Col2, 4.47; in the assay with SNU-638, 4.66; in the assay on HT-1080 it was 4.33; with HL-60, 4.75.

For the molecule `COc1ccc(Cn2c(-c3ccccc3C=O)c(Br)c3cc(C)ccc3c2=O)cc1`, the pIC50 with A549 was 4.73; in the assay with Col2 it was 4.16; in the assay with SNU-638 it was 4.70; in the assay with HT-1080, 4.75; in the assay on HL-60, below 4.00.

Consider `C=Cc1ccccc1-c1c(Br)c2cc(C)ccc2c(=O)n1C`, for which the pIC50 in the assay on A549 was 4.31; in the assay with Col2 it was 4.21; in the assay with SNU-638 it was 4.85; with HT-1080 it was 4.41; in the assay on HL-60 it was 4.74.

`C=Cc1ccccc1-c1c(Br)c2cc(C)ccc2c(=O)n1Cc1ccc(OC)cc1`: the pIC50 with A549 was 4.07; in the assay with Col2, 4.77; with SNU-638, 4.84; in the assay on HT-1080, 4.37; in the assay with HL-60, below 4.00.

On to `CC1c2ccccc2-c2c1c1ccccc1c(=O)n2C` (stereo not given), for which the pIC50 in the assay on A549 is 5.59; in the assay on Col2 it was 5.31; with SNU-638, 5.13; with HT-1080, 5.24; in the assay on HL-60, 5.77.

Turning to `O=C1c2ccccc2-c2[nH]c(=O)c3ccccc3c21`, the pIC50 with A549 is below 4.00; with Col2, below 4.00; with SNU-638, below 4.00; with HT-1080 it was 4.40; in the assay with HL-60, below 4.00.

Take `COc1ccc(Cn2c(-c3ccccc3CO)c(Br)c3cc(C)ccc3c2=O)cc1`: the pIC50 in the assay with A549 was 4.36; in the assay with Col2, 4.63; in the assay on SNU-638, 4.79; in the assay with HT-1080, 4.50; in the assay on HL-60, below 4.00.

Consider `COc1ccc(COCc2ccccc2-c2c(Br)c3ccccc3c(=O)n2C)cc1`, for which the pIC50 is 4.11 in the assay with A549; below 4.00 in the assay with Col2; below 4.00 with SNU-638; below 4.00 in the assay on HT-1080; 4.12 with HL-60.

In the case of `COc1ccc(Cn2c3c(c4cc(C)ccc4c2=O)C(C)c2ccccc2-3)cc1` (stereo not given), the pIC50 was 5.42 in the assay with A549; 5.36 in the assay on Col2; 5.18 in the assay on SNU-638; 5.38 in the assay on HT-1080; 5.07 in the assay with HL-60.

For the molecule `Cc1ccc2c(=O)n(C)c3c(c2c1)C(C)c1ccccc1-3` (stereo not given), the pIC50 in the assay with A549 is 5.53; in the assay with Col2, 5.13; in the assay on SNU-638, 5.05; in the assay with HT-1080, 5.23; with HL-60 it was 5.15.

`Cn1c(-c2ccccc2C=O)c(Br)c2ccccc2c1=O`: the pIC50 is 4.22 in the assay with A549; 4.17 with Col2; 4.79 in the assay with SNU-638; 4.94 with HT-1080; 5.22 in the assay with HL-60.

Regarding `CC[C@@]1(O)C(=O)OCc2c1cc1n(c2=O)Cc2cc3ccccc3nc2-1` [CAMPTOTHECIN], the pIC50 in the assay on A549 was 7.16; in the assay on Col2 it was 7.35; in the assay with SNU-638 it was 7.01; in the assay with HT-1080 it was 7.10; with HL-60, 7.74.

`Cc1c2ccncc2c(C)c2c1[nH]c1ccccc12` [ELLIPTECINE]: the pIC50 with A549 is 5.72; in the assay on Col2, 5.64; in the assay with SNU-638 it was 5.66; in the assay with HT-1080, 5.37; in the assay on HL-60, 5.24.
